Assay results from ChEMBL document CHEMBL3867440, “Hernandezine, a Bisbenzylisoquinoline Alkaloid with Selective Inhibitory Activity against Multidrug-Resistance-Linked ATP-Binding Cassette Drug Transporter ABCB1” (J Nat Prod, 2016).

What was measured:
[1] = Cytotoxicity against HEK293 cells assessed as reduction in cell viability at 1 uM after 72 hrs by CCK8 assay; assay type: toxicity, cell-based; details: human, hek293, 72 h
[2] = molecular target: T1, ATP-dependent translocase ABCB1 (Homo sapiens, UniProt P08183); assay: Inhibition of human ABCB1 transfected in HEK293 cells assessed as potentiation of doxorubicin-induced cytotoxicity by measuring doxorubicin resistance ratio at 50 nM after 72 hrs by CCK8 assay relative to parental HEK293 cells (reference value: 96); assay type: cell-based; details: hek293, 72 h, 0.05 µM
[3] = molecular target: T1, ATP-dependent translocase ABCB1; assay: Inhibition of ABCB1 in human KBV1 cells assessed as potentiation of doxorubicin-induced cytotoxicity by measuring doxorubicin resistance ratio at 50 nM after 72 hrs by MTT assay relative to parental KB-3-1 cells (reference value: 34); assay type: cell-based; details: kbv1, 72 h, 0.05 µM
Summary of the method: (§1)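 Cells were kept in drug-free DMEM with 10% FCS for 7 days before assay, then plated at 5000 cells/well for 24 h. Drug at various concentrations was added with a nontoxic fixed level of modulator for 72 h, and the read-out was MTT. IC50 came from fitted curves (≥3 experiments). RR = IC50 of the resistant line / IC50 of the parental line.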

[4] = molecular target: T1, ATP-dependent translocase ABCB1; assay: Inhibition of ABCB1 in human KBV1 cells assessed as potentiation of vincristine-induced cytotoxicity by measuring vincristine resistance ratio at 200 nM after 72 hrs by MTT assay relative to parental KB-3-1 cells (reference value: 356); assay type: cell-based; details: kbv1, 72 h, 0.2 µM; summary of the method: as §1
[5] = molecular target: T1, ATP-dependent translocase ABCB1; assay: Inhibition of ABCB1 in human KBV1 cells assessed as potentiation of vincristine-induced cytotoxicity by measuring vincristine resistance ratio at 100 nM after 72 hrs by MTT assay relative to parental KB-3-1 cells (reference value: 356); assay type: cell-based; details: kbv1, 72 h, 0.1 µM; summary of the method: as §1
KB-V1 = assay: Induction of apoptosis in human KBV1 cells assessed as early apoptotic cells at 1 uM after 48 hrs by Annexin V-FITC/propidium iodide staining based FACS analysis (reference value: 5.3%); assay type: functional

T1 sequence (P08183 whole entry): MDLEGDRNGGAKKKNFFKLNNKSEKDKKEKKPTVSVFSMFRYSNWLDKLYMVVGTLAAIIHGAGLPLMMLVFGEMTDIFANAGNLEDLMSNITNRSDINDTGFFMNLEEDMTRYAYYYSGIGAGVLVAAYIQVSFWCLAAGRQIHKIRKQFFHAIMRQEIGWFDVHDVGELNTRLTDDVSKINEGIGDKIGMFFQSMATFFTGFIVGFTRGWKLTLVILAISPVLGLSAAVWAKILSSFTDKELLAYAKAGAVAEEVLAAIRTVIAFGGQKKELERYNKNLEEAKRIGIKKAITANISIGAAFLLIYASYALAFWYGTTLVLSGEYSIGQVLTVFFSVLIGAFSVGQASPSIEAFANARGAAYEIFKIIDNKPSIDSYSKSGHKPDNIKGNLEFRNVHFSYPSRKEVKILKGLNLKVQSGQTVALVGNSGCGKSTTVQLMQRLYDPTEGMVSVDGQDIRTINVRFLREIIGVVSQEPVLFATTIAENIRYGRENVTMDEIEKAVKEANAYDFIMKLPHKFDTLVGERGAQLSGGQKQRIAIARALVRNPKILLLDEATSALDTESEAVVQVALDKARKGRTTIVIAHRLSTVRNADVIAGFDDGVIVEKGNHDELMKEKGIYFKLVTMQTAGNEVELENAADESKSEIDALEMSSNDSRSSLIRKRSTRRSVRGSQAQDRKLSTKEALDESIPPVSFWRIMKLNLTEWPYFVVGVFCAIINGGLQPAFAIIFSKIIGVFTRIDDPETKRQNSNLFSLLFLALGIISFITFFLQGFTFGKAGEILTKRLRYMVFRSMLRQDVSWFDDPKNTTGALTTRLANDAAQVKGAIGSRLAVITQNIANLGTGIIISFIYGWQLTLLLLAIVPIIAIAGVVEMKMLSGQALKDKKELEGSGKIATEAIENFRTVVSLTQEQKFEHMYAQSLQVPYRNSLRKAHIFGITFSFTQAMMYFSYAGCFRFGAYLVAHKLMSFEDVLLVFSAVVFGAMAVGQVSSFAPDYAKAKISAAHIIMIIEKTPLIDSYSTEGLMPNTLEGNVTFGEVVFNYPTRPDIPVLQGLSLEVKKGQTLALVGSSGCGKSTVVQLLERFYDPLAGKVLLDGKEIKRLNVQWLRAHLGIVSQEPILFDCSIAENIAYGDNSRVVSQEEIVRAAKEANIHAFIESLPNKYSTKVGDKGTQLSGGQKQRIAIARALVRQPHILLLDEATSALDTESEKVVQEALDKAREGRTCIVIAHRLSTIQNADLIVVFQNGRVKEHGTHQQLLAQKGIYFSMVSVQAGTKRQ

Structure (SMILES): COc1ccc2cc1Oc1ccc(cc1)C[C@H]1c3cc(c(OC)cc3CCN1C)Oc1c(OC)c(OC)c(OC)c3c1[C@H](C2)N(C)CC3 [HERNANDEZINE]
- Activity [1]: Non-Toxic
- Ratio [2]: 16
- Ratio [3]: 9
- Ratio [4]: 34
- Ratio [5]: 169
- Activity (KB-V1): 4.7%
